# ChEMBL document CHEMBL1687761
# Assays:
# Escherichia coli [1] = assay: Activity of Escherichia coli XL1-Blue VIM-2 A64W mutant beta-lactamase by spectrophotometer
# Method in brief: (§1)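 Mutant enzyme expressed in E. coli BL21(DE3) in autoinducing ZYP-5052 medium. Purified by anion exchange at pH 7.2, then high-resolution anion exchange at pH 9.2, plus gel filtration in 50 mM HEPES-50 μM ZnSO4 pH 7.5 where needed. Identity confirmed by tryptic peptide mass fingerprint. Steady-state kinetics on β-lactam substrates were run under the conditions used for wild-type VIM-2.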
# Escherichia coli [2] = assay: Activity of Escherichia coli XL1-Blue wild-type IMP-1 beta-lactamase by spectrophotometer
# Escherichia coli [3] = assay: Ratio of Kcat to Km for Escherichia coli XL1-Blue wild-type IMP-1 beta-lactamase by spectrophotometer
# Escherichia coli [4] = assay: Ratio of Kcat to Km for Escherichia coli XL1-Blue IMP-1 W64A mutant beta-lactamase by spectrophotometer
# Escherichia coli [5] = assay: Ratio of Kcat to Km for Escherichia coli XL1-Blue VIM-2 A64W mutant beta-lactamase by spectrophotometer; method in brief: as §1
# Escherichia coli [6] = assay: Activity of Escherichia coli XL1-Blue IMP-1 W64A mutant beta-lactamase by spectrophotometer
# [7] = test system: CO/N=C(\C(=O)N[C@@H]1C(=O)N2C(C(=O)[O-])=C(C[N+]3(C)CCCC3)CS[C@H]12)c1csc(N)n1; assay: (§2) Activity of Escherichia coli BL21(DE3) VIM-2 W87A mutant beta-lactamase by spectrophotometer
# [8] = test system: C[C@@H](O)[C@H]1C(=O)N2C(C(=O)O)=C(SCCNC=N)C[C@H]12; assay: as §2
# [9] = test system: CO/N=C(\C(=O)N[C@@H]1C(=O)N2C(C(=O)[O-])=C(C[N+]3(C)CCCC3)CS[C@H]12)c1csc(N)n1; assay: (§3) Ratio of Kcat to Km for Escherichia coli BL21(DE3) VIM-2 W87A mutant beta-lactamase by spectrophotometer
# [10] = test system: C[C@@H](O)[C@H]1C(=O)N2C(C(=O)O)=C(SCCNC=N)C[C@H]12; assay: as §3
Compound,Km (Escherichia coli [1]),kcat (Escherichia coli [1]),Km (Escherichia coli [2]),kcat (Escherichia coli [2]),kcat/Km (Escherichia coli [3]),kcat/Km (Escherichia coli [4]),kcat/Km (Escherichia coli [5]),Km (Escherichia coli [6]),kcat (Escherichia coli [6]),Km [7],kcat [7],Km [8],kcat [8],kcat/Km [9],kcat/Km [10]
CC(=O)OCC1=C(C(=O)O)N2C(=O)[C@@H](NC(=O)Cc3cccs3)[C@H]2SC1,6 µM,135 s⁻¹,5 µM,32 s⁻¹,6.4e+06 M⁻¹ s⁻¹,310000 M⁻¹ s⁻¹,2.2e+07 M⁻¹ s⁻¹,> 500 µM,> 250 s⁻¹,,,,,,
Metallo-beta-lactamase (Escherichia coli) (from UniProt Q5U7L7) W87A,,,,,,,,,,> 350 µM,> 4.5 s⁻¹,22 µM,119 s⁻¹,12000 M⁻¹ s⁻¹,5.4e+06 M⁻¹ s⁻¹
O=C(Cc1cccs1)N[C@@H]1C(=O)N2C(C(=O)O)=C(/C=C/c3ccc([N+](=O)[O-])cc3[N+](=O)[O-])CS[C@H]12,10 µM,270 s⁻¹,8.2 µM,130 s⁻¹,1.4e+07 M⁻¹ s⁻¹,4.3e+06 M⁻¹ s⁻¹,2.7e+07 M⁻¹ s⁻¹,160 µM,700 s⁻¹,,,,,,
C[C@@H](O)[C@H]1C(=O)N2C(C(=O)O)=C(S[C@@H]3CN[C@H](C(=O)N(C)C)C3)[C@H](C)[C@H]12,2 µM,6 s⁻¹,10 µM,5 s⁻¹,500000 M⁻¹ s⁻¹,,3e+06 M⁻¹ s⁻¹,,,,,,,,
CO/N=C(\C(=O)N[C@@H]1C(=O)N2C(C(=O)O)=C(COC(C)=O)CS[C@H]12)c1csc(N)n1,7 µM,26 s⁻¹,2.8 µM,13.4 s⁻¹,4.8e+06 M⁻¹ s⁻¹,1.5e+06 M⁻¹ s⁻¹,3.7e+06 M⁻¹ s⁻¹,61 µM,98 s⁻¹,,,,,,
